In ChEMBL document CHEMBL2169781, “Discovery and biological evaluation of a novel class of dual microsomal prostaglandin E2 synthase-1/5-lipoxygenase inhibitors based on 2-[(4,6-diphenethoxypyrimidin-2-yl)thio]hexanoic acid” (J Med Chem, 2011):
Calls of active or inactive are those of the source. The calls are words filed in the database; no cut-off is given here.

Assays:
[1] = system: Radical scavenging activity; assay: Antioxidant activity assessed as DPPH radical scavenging activity at 100 uM; format: functional
Summary of the method: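 Non-enzymatic radical scavenging test: reduction of 1,1-diphenyl-2-picrylhydrazyl (DPPH) measured with test compound up to 100 μM; ascorbic acid and L-cysteine run as reference reductants.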

Prostaglandin E synthase = biological target: T1, Prostaglandin E synthase (Homo sapiens, UniProt O14684); assay: Inhibition of mPGES-1 in human IL-1beta-stimulated A549 cell microsomes assessed as reduction of PGE2 formation from PGH2 after 15 mins by RP-HPLC analysis; design: species or system Microsome
T1 sequence (O14684 whole entry): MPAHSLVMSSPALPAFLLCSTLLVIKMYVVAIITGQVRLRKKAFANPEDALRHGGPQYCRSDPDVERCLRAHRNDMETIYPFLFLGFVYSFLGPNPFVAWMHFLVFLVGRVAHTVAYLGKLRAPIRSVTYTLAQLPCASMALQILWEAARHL
Summary of the method: (§1)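 A549 cells in DMEM with 2% FCS for 16 h, induced with IL-1β (1 ng/mL) for 72 h, homogenized. Microsomal pellet (174 000 × g) diluted in 0.1 M potassium phosphate pH 7.4 with 2.5 mM glutathione, given compound or DMSO for 15 min. PGH₂ added (20 μM final), 1 min at 4 °C, stopped with FeCl₂/citric acid. PGE₂ by SPE and RP-HPLC (UV 195 nm), 11β-PGE₂ internal standard. Tested up to 10 μM; IC₅₀ reported only above 50% inhibition at 10 μM.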

[2] = biological target: T2, Prostaglandin E synthase (Homo sapiens) (UniProt O14684); assay: Inhibition of mPGES-1 in human IL-1beta-stimulated A549 cell microsomes assessed as residual activity by measuring reduction of PGE2 formation from PGH2 at 10 uM after 15 mins by RP-HPLC analysis; conditions: Microsome; summary of the method: as §1
T2 sequence (whole entry): T1 sequence (O14684 whole entry)

[3] = biological target: T3, Polyunsaturated fatty acid 5-lipoxygenase (Homo sapiens, UniProt P09917); assay: Inhibition of human recombinant 5-lipoxygenase-mediated product formation from arachidonic acid after 5 to 10 mins by HPLC analysis
T3 sequence (P09917 whole entry): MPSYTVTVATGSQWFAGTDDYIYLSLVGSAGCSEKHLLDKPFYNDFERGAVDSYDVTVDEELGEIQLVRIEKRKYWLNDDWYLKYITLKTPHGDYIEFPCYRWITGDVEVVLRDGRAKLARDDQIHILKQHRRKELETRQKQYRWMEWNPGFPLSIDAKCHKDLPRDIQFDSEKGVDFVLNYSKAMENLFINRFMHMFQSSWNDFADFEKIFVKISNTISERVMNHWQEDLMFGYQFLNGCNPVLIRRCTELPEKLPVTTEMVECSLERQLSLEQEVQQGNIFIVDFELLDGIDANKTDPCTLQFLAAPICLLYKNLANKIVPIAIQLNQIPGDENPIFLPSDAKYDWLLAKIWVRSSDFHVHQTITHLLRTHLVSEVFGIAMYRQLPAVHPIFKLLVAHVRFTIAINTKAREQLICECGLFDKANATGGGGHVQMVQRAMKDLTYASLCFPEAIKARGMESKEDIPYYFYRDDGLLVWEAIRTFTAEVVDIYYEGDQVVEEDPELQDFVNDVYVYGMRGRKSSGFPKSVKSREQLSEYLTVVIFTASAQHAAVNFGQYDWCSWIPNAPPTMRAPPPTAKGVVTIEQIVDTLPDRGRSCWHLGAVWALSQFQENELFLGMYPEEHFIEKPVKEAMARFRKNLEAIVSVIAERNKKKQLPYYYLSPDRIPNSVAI
Summary of the method: (§2)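 Human 5-LO expressed in E. coli BL21 (pT3-5LO) at 37 °C, purified and used at once. Enzyme (0.5 μg/mL in PBS/EDTA with 1 mM ATP) preincubated with compound 5–10 min at 4 °C, prewarmed 30 s at 37 °C, started with 2 mM CaCl₂ + 20 μM AA (±1 μM 13(S)-HpODE), 10 min at 37 °C, stopped with cold methanol, products by HPLC.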

[4] = biological target: T3, Polyunsaturated fatty acid 5-lipoxygenase; assay: Inhibition of 5-lipoxygenase-mediated 5(S)-H(p)ETE formation in A23187-stimulated human PMNL incubated 10 mins prior to A23187 challenge
[5] = biological target: T4, Polyunsaturated fatty acid 5-lipoxygenase (Homo sapiens) (UniProt P09917); assay: Selectivity ratio of IC50 for human recombinant 5-lipoxygenase in cell-free system to IC50 for 5-lipoxygenase-mediated 5(S)-H(p)ETE formation in A23187-stimulated PMNL
T4 sequence (whole entry): T3 sequence (P09917 whole entry)

[6] = biological target: T4, Polyunsaturated fatty acid 5-lipoxygenase (Homo sapiens); assay: Inhibition of human recombinant 5-lipoxygenase-mediated product formation from arachidonic acid assessed as remaining activity at 10 uM after 5 to 10 mins by HPLC analysis; summary of the method: as §2
[7] = biological target: T3, Polyunsaturated fatty acid 5-lipoxygenase; assay: Inhibition of 5-lipoxygenase-mediated 5(S)-H(p)ETE formation in fMLP-stimulated human PMNL incubated 10 mins prior to fMLP challenge
[8] = Cytotoxicity in human polymorphonuclear leukocytes assessed as cell viability at 10 uM after 30 mins by MTT assay
[9] = biological target: Prostaglandin G/H synthase 1 (Ovis aries) (UniProt P05979); assay: Inhibition of ovine COX-1 mediated formation of 12-HHT from arachidonic acid assessed as remaining activity at 10 uM after 5 mins by HPLC analysis
[10] = biological target: Prostaglandin G/H synthase 2 (Homo sapiens) (UniProt P35354); assay: Inhibition of human recombinant COX-2 mediated formation of 12-HHT from arachidonic acid assessed as remaining activity at 10 uM after 5 mins by HPLC analysis
[11] = biological target: T4, Polyunsaturated fatty acid 5-lipoxygenase (Homo sapiens); assay: Inhibition of human recombinant 5-lipoxygenase-mediated product formation from arachidonic acid assessed as remaining activity at 1 uM after 5 to 10 mins by HPLC analysis; summary of the method: as §2
[12] = biological target: T5, Polyunsaturated fatty acid lipoxygenase ALOX15 (Homo sapiens) (UniProt P16050); assay: Inhibition of 15-lipoxygenase in A23187-stimulated human PMNL assessed as reduction of 15(S)-H(P)ETE formation up to 10 uM preincubated 15 mins by RP-HPLC analysis in presence of exogenous arachidonic acid
T5 sequence (whole entry): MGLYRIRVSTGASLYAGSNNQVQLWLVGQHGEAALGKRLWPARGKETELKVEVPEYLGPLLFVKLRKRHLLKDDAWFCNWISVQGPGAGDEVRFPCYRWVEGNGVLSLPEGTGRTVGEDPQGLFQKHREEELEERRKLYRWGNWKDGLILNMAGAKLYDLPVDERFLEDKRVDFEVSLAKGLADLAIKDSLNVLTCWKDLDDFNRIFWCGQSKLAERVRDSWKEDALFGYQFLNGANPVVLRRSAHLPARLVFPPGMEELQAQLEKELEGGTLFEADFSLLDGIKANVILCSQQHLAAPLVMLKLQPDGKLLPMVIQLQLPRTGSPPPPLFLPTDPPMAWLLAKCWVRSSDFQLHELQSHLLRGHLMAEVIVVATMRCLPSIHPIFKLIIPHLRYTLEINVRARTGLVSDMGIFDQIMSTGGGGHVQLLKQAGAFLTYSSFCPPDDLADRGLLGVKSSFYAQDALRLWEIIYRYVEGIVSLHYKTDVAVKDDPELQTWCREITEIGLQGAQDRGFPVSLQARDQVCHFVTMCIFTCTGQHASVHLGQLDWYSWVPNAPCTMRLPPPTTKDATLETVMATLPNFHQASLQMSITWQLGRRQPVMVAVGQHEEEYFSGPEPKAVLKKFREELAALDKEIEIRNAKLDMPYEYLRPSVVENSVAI
Summary of the method: (§3)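 Freshly isolated human PMNL (5 × 10⁶/mL in PBS pH 7.4 with 1 mg/mL glucose and 1 mM CaCl₂) preincubated with compound 15 min at 37 °C, then stimulated with 2.5 μM A23187 plus exogenous AA for 10 min at 37 °C. Stopped with methanol, PGB₁ added as internal standard, extracted, HPLC: 15(S)-H(p)ETE taken as 15-LO product, 12(S)-H(p)ETE as 12-LO product (platelet-type 12-LO from PMNL-adherent platelets).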

[13] = biological target: T6, Polyunsaturated fatty acid lipoxygenase ALOX12 (Homo sapiens) (UniProt P18054); assay: Inhibition of 12-lipoxygenase in A23187-stimulated human PMNL assessed as reduction of 12(S)-H(P)ETE formation up to 10 uM preincubated 15 mins by RP-HPLC analysis in presence of exogenous arachidonic acid; summary of the method: as §3
T6 sequence (whole entry): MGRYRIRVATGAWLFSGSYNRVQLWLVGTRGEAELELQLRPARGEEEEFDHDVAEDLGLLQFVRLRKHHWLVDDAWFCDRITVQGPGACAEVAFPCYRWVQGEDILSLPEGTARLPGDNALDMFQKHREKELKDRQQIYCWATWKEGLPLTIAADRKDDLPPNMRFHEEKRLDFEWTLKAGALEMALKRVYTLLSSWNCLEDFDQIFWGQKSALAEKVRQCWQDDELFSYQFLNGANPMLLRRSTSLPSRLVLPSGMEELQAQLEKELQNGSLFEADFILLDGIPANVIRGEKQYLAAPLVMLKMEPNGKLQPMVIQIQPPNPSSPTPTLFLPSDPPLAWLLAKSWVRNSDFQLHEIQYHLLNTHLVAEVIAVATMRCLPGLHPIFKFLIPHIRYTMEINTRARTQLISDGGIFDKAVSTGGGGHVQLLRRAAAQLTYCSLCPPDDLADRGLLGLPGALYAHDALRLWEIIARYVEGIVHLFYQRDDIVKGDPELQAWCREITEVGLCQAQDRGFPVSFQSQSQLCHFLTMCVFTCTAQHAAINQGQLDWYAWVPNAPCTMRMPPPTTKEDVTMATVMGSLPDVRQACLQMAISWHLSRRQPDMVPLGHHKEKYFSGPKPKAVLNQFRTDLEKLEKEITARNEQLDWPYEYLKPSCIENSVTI

[14] = biological target: T3, Polyunsaturated fatty acid 5-lipoxygenase; assay: Inhibition of 5-lipoxygenase in human PMNL S100 supernatant assessed as inhibition of enzyme product formation preincubated for 5 to 10 mins before arachidonic acid addition by HPLC analysis
Summary of the method: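 PMNL (5 × 10⁶/mL in PBS/1 mM EDTA) sonicated, centrifuged 100 000 × g for 1 h at 4 °C. S100 diluted in PBS/EDTA with 1 mM ATP, ±1 mM DTT, and preincubated with compound or 0.3% DMSO 5–10 min at 4 °C. Prewarmed 30 s at 37 °C, started with 2 mM CaCl₂ + 20 μM AA, 10 min at 37 °C, stopped with cold methanol, 5-LO products by HPLC.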

[15] = biological target: T5, Polyunsaturated fatty acid lipoxygenase ALOX15 (Homo sapiens); assay: Inhibition of 15-lipoxygenase in A23187-stimulated human PMNL assessed as reduction of 15(S)-H(P)ETE formation preincubated 15 mins by RP-HPLC analysis in presence of exogenous arachidonic acid; summary of the method: as §3
[16] = biological target: T6, Polyunsaturated fatty acid lipoxygenase ALOX12 (Homo sapiens); assay: Inhibition of 12-lipoxygenase in A23187-stimulated human PMNL assessed as reduction of 12(S)-H(P)ETE formation preincubated 15 mins by RP-HPLC analysis in presence of exogenous arachidonic acid; summary of the method: as §3

O=C1O[C@H]([C@@H](O)CO)C(O)=C1O
Activity [1]: Active

N[C@@H](CS)C(=O)O
Activity [1]: Active

CCCCC(Sc1nc(OCCc2ccc(OC)cc2)cc(OCCc2ccc(OC)cc2)n1)C(=O)O (stereo not given)
IC50 (Prostaglandin E synthase): > 10 µM
Activity [2]: 63.7%
IC50 [3]: 7 µM
IC50 [4]: 0.3 µM
Ratio IC50 [5]: > 20

CCCCC(Cc1ccc(OCCc2ccccc2)cc1OCCc1ccccc1)C(=O)O (stereo not given)
IC50 (Prostaglandin E synthase): > 10 µM
Activity [2]: 90.1%
IC50 [3]: > 10 µM
Activity [6]: 85.6%
IC50 [7]: > 10 µM
Activity [8]: Non-toxic
Activity [9]: 99.1%
Activity [10]: 110%

CCCC/C(=C\c1cc(OCCC2CCCCC2)ccc1OCc1ccc(C(F)(F)F)cc1)C(=O)O
IC50 (Prostaglandin E synthase): > 10 µM
Activity [2]: 74%
IC50 [3]: 10 µM
Activity [6]: 55.5%
Activity [8]: Non-toxic
IC50 [4]: 0.4 µM
Activity [9]: 92.3%
Activity [10]: 106%
Ratio IC50 [5]: > 20

CCCCC(Oc1cc(OCCc2ccccc2)cc(OCCc2ccccc2)c1)C(=O)O (stereo not given)
IC50 (Prostaglandin E synthase): 3.4 µM
IC50 [3]: > 10 µM
Activity [8]: Non-toxic
IC50 [4]: 0.6 µM
Activity [9]: 71.6%
Activity [10]: 92.5%
Ratio IC50 [5]: > 20

CC(C)c1ccc2c(c1)c(SC(C)(C)C)c(CC(C)(C)C(=O)O)n2Cc1ccc(Cl)cc1
inhibition [11]: inactive

CCCCCCC(Sc1nc(OCCc2ccccc2)cc(OCCc2ccccc2)n1)C(=O)O (stereo not given)
IC50 (Prostaglandin E synthase): 2 µM
IC50 [3]: 2.8 µM
inhibition [12]: inactive
inhibition [13]: inactive
IC50 [14]: 12.5 µM
Activity [1]: inactive
IC50 [7]: 0.4 µM

CCCC/C(=C\c1cc(OCCc2ccc(C(F)(F)F)cc2)ccc1OCCc1ccc(C(F)(F)F)cc1)C(=O)O
IC50 (Prostaglandin E synthase): 3.5 µM
IC50 [3]: > 10 µM
Activity [6]: 55.6%
Activity [8]: Non-toxic
IC50 [4]: 0.3 µM
Activity [9]: 81%
Activity [10]: 102%
Ratio IC50 [5]: > 20

CCCCC(Sc1nc(OCCc2ccc(OC(F)(F)F)cc2)cc(OCCc2ccc(OC(F)(F)F)cc2)n1)C(=O)O (stereo not given)
IC50 (Prostaglandin E synthase): > 10 µM
Activity [2]: 88.3%
IC50 [3]: > 10 µM
Activity [6]: 56.4%
IC50 [4]: 0.5 µM
Ratio IC50 [5]: > 20

Cc1ccc(-c2cc(C(F)(F)F)nn2-c2ccc(S(N)(=O)=O)cc2)cc1
inhibition [15]: inactive
inhibition [16]: inactive
